Assay results reported in ChEMBL document CHEMBL5143713, “Multitarget, Selective Compound Design Yields Potent Inhibitors of a Kinetoplastid Pteridine Reductase 1” (J Med Chem, 2022).

Experiments:
[1] = target: T1, Pteridine reductase, putative (Trypanosoma brucei, UniProt Q581W1); assay: Inhibition of recombinant Trypanosoma brucei PTR1 expressed in Escherichia coli BL21 (DE3) cells using H2B as substrate in presence of cytochrome c and NADPH by envision multilabel reader
T1 sequence (Q581W1 whole entry): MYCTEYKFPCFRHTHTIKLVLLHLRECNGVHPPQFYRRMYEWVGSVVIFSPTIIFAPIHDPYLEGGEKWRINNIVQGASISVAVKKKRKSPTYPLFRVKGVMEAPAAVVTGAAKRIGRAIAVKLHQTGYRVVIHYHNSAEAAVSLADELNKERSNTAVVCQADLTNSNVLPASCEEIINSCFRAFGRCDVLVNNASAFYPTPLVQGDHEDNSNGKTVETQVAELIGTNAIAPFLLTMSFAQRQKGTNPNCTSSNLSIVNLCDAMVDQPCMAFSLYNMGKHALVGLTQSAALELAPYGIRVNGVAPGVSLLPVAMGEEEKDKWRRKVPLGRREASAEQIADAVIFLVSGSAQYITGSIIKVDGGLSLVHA

Pteridine reductase 1 = target: T2, Pteridine reductase 1 (Leishmania major, UniProt Q01782); assay: Inhibition of recombinant Leishmania major PTR1 expressed in Escherichia coli BL21 (DE3) cells using H2B as substrate in presence of cytochrome c and NADPH by envision multilabel reader
T2 sequence (Q01782 whole entry): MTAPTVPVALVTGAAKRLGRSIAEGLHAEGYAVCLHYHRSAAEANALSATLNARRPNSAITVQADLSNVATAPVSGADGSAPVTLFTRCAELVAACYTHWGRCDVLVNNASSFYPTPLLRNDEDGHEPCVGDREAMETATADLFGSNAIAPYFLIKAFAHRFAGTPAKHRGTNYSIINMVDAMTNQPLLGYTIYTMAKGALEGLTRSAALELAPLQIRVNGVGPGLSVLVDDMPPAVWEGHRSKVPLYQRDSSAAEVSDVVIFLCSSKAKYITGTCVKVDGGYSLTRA

[2] = target: Bifunctional dihydrofolate reductase-thymidylate synthase (Trypanosoma brucei brucei, UniProt Q27783); assay: Inhibition of recombinant Trypanosoma brucei DHFR-TS expressed in Escherichia coli BL21 (DE3) cells using dihydrofolate as substrate in presence of NADPH by spectrophotometric analysis
[3] = target: Bifunctional dihydrofolate reductase-thymidylate synthase (Leishmania major, UniProt P07382); assay: Inhibition of recombinant Leishmania major DHFR-TS expressed in Escherichia coli BL21 (DE3) cells using dihydrofolate as substrate in presence of NADPH by spectrophotometric analysis
Dihydrofolate reductase = target: T3, Dihydrofolate reductase (Homo sapiens, UniProt P00374); assay: Inhibition of recombinant human DHFR expressed in Escherichia coli BL21 (DE3) cells using dihydrofolate as substrate in presence of NADPH by spectrophotometric analysis; type: toxicity
T3 sequence (P00374 whole entry): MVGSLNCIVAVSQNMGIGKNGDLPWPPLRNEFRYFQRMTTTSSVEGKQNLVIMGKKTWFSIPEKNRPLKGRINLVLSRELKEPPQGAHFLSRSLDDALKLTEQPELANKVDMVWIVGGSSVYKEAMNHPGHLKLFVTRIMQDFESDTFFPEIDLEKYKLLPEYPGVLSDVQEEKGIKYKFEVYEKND

[4] = system: human DHFR versus Trypanosoma brucei PTR1; assay: Selectivity index, ratio of IC50 for human DHFR to IC50 for Trypanosoma brucei PTR1; type: toxicity; settings: read-out: Ratio IC50
[5] = system: human DHFR versus Leishmania major PTR1; assay: Selectivity index, ratio of IC50 for human DHFR to IC50 for Leishmania major PTR1; type: toxicity; settings: read-out: Ratio IC50
[6] = system: human DHFR versus Trypanosoma brucei DHFR; assay: Selectivity index, ratio of IC50 for human DHFR to IC50 for Trypanosoma brucei DHFR; type: toxicity; settings: read-out: Ratio IC50
[7] = system: human DHFR versus Leishmania major DHFR; assay: Selectivity index, ratio of IC50 for human DHFR to IC50 for Leishmania major DHFR; type: toxicity; settings: read-out: Ratio IC50
[8] = target: Voltage-gated inwardly rectifying potassium channel KCNH2 (Homo sapiens, UniProt Q12809); assay: Inhibition of hERG potassium channel at 10 uM by fluorescence polarization assay relative to control; type: toxicity
In short: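 Tested at 10 μM. Fluorescence polarization readout using a hERG-containing membrane fraction and a red fluorescent high-affinity hERG tracer. Displacement of the tracer by the compound is measured.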

786-0 = assay: Mitochondrial toxicity in human 786-0 cells at 10 uM incubated with compound for 6 hrs followed by incubation with MitoTracker Red chloromethyl-X-rosamine dye for 45 mins by imaging analysis relative to control; type: cell-based; settings: 786-0, 6 h
In short: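 Tested at 10 μM. 786-O cells kept in RPMI-1640 with 2 mM glutamine, 10% FCS, streptomycin 100 μg/mL and penicillin G 100 U/mL. Mitochondrial toxicity read as MitoTracker Red (chloromethyl-X-rosamine) uptake by high-content imaging.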

A549 = assay: Cytotoxicity against human A549 cells at 10 uM measured after 48 hrs by Celltiter-Glo assay relative to control; type: toxicity, cell-based; settings: a549, 48 h
In short: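 Tested at 10 μM. A549 cells grown in DMEM with 10% FCS, streptomycin 100 μg/mL and penicillin G 100 U/mL. Viability read as cellular ATP by CellTiter-Glo luminescence.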

CYP3A4 = CYP3A4 (Homo sapiens, UniProt P08684); assay: Inhibition of CYP3A4 (unknown origin) expressed in baculovirus-infected insect cells at 10 uM using CYP/Luciferin as substrate incubated for 30 mins in presence of NADPH by luminescence based analysis relative to control; type: ADME; settings: probe CYP/Luciferin
In short: (§1)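 Tested at 10 μM using microsomal preparations of each CYP isoform from baculovirus-infected insect cells on a luminescent P450-Glo platform. The enzyme acts on its substrate to give light, and a fall in luminescence indicates inhibition.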

[9] = system: Trypanosoma brucei brucei; assay: Antitrypanosomal activity against bloodstream form of Trypanosoma brucei brucei Lister 427 assessed as parasite growth inhibition at 10 uM incubated for 72 hrs by resazurin dye based analysis relative to control; type: functional
Macrophage = assay: (§2) Cytotoxicity against human THP-1 derived macrophages by colorimetric MTT assay; type: toxicity, cell-based; settings: macrophage
In short: (§3)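 CC50 from at least three independent MTT colorimetric cytotoxicity runs on THP-1-derived macrophages. Selectivity index is CC50 (or lower CC50 interval estimate) divided by antiparasitic EC50.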

[10] = system: Trypanosoma brucei brucei; assay: Antitrypanosomal activity against bloodstream form of Trypanosoma brucei brucei Lister 427 assessed as parasite growth inhibition incubated for 72 hrs by resazurin dye based analysis; type: functional, organism-based; settings: Lister 427, 72 h
[11] = as §2; type: toxicity, cell-based, Macrophage; settings: THP-1 derived macrophages; in short: as §3
CYP1A2 = target: T4, CYP1A2 (Homo sapiens, UniProt P05177); assay: Inhibition of CYP1A2 (unknown origin) expressed in baculovirus-infected insect cells at 10 uM using CYP/Luciferin as substrate incubated for 30 mins in presence of NADPH by luminescence based analysis relative to control; type: ADME; settings: probe CYP/Luciferin; in short: as §1
T4 sequence (P05177 whole entry): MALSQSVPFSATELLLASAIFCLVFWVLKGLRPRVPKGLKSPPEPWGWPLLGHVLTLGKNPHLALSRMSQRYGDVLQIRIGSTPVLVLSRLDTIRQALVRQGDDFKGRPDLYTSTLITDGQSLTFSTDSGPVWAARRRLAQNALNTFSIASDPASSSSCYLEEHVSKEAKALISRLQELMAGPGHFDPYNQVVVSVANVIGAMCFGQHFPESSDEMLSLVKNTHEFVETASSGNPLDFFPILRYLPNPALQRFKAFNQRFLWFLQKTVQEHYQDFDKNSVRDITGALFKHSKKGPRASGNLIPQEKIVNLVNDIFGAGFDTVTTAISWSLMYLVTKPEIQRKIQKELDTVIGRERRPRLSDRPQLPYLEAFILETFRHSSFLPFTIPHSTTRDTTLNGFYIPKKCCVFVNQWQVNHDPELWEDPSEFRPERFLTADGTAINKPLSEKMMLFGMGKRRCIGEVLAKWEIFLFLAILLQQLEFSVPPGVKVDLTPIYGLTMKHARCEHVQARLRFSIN

CYP3A4, sequence (P08684 whole entry, canonical isoform): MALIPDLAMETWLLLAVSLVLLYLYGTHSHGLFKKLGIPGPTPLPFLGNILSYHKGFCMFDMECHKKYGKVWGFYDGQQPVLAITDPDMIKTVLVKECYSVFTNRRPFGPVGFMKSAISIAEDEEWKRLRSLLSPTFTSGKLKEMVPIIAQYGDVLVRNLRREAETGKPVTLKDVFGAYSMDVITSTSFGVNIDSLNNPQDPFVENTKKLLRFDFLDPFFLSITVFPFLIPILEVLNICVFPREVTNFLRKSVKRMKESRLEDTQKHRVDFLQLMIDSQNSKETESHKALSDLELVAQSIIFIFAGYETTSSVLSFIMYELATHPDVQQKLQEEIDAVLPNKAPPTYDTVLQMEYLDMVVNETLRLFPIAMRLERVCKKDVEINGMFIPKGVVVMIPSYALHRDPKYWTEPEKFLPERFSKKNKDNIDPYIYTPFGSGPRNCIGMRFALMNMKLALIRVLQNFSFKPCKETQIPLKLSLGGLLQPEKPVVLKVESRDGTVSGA
Bifunctional dihydrofolate reductase-thymidylate synthase (Leishmania major, UniProt P07382), sequence (P07382 whole entry): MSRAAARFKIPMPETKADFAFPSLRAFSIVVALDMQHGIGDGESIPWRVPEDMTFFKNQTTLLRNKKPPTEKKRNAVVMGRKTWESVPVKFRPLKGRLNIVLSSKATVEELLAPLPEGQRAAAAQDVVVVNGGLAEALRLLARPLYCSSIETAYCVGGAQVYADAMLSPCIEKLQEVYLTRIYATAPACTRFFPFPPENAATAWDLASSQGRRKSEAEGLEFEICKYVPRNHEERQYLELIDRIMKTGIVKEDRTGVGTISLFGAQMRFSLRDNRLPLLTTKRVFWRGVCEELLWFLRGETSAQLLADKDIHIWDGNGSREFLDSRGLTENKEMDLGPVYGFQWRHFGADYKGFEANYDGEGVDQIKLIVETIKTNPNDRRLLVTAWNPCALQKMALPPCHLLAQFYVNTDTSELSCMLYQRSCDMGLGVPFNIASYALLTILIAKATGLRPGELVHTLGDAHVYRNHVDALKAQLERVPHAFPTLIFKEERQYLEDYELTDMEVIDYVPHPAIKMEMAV
Bifunctional dihydrofolate reductase-thymidylate synthase (Trypanosoma brucei brucei, UniProt Q27783), sequence (Q27783 whole entry): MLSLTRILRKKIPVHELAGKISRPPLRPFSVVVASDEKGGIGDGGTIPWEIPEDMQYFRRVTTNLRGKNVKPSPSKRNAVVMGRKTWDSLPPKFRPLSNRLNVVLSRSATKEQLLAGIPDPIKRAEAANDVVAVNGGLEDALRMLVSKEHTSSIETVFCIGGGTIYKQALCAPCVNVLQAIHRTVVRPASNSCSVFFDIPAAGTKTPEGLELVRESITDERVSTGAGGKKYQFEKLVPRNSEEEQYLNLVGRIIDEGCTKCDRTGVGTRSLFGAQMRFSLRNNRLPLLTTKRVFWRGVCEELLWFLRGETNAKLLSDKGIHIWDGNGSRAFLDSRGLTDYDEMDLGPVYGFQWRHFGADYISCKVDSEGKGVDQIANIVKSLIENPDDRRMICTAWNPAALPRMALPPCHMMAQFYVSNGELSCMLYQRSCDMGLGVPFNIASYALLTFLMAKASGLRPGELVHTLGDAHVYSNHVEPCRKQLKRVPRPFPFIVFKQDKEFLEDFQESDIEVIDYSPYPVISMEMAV
Voltage-gated inwardly rectifying potassium channel KCNH2, sequence (Q12809 whole entry): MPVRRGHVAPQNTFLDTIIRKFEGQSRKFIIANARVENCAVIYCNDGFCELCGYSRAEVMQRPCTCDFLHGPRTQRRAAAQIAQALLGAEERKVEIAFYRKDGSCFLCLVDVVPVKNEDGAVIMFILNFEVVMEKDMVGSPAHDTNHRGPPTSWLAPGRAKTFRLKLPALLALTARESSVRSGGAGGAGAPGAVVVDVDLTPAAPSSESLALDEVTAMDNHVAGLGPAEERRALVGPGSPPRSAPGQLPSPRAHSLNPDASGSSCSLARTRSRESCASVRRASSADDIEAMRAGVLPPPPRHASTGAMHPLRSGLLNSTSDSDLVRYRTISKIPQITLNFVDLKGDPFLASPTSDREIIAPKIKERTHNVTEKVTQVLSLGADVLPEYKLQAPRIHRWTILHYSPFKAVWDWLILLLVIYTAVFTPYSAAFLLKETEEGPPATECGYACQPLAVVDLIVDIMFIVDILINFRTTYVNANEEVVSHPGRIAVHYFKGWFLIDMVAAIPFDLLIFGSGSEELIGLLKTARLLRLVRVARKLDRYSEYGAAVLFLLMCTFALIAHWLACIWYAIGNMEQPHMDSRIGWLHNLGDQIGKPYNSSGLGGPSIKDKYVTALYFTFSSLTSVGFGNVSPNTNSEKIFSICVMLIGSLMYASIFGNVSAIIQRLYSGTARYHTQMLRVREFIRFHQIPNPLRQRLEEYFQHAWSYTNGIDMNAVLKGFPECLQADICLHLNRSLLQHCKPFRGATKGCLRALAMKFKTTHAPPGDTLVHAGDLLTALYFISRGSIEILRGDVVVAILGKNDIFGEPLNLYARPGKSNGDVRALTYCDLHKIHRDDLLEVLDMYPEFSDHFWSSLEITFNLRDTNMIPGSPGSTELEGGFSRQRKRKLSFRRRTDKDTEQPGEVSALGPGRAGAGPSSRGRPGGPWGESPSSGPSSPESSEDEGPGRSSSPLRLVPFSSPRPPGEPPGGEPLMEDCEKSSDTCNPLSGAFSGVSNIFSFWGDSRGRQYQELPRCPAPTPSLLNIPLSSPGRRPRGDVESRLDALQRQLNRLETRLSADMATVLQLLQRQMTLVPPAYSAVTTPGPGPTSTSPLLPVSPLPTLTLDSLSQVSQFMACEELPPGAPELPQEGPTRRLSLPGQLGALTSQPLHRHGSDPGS

Structure (SMILES)	IC50 [1]	IC50 (Pteridine reductase 1)	IC50 [2]	IC50 [3]	IC50 (Dihydrofolate reductase)	selectivity ratio [4]	selectivity ratio [5]	selectivity ratio [6]	selectivity ratio [7]	inhibition (INH) [8]	Activity (786-0)	Activity (A549)	inhibition at 0.5 h, 10 µM (CYP3A4)	inhibition at 10 µM [9]	CC50 (Macrophage)	EC50 [10]	CC50 [11]	inhibition at 0.5 h, 10 µM (CYP1A2)
COC(=O)C1CCN(C(=O)c2ccc(N(Cc3ccccc3)Cc3cnc4nc(N)nc(N)c4n3)cc2)CC1	< 0.1 nM	20 nM	1200 nM	910 nM	73000 nM	> 730000	3650	61	80	45%	0%	100%						
Nc1nc(N)c2nc(CNc3ccc(C(=O)c4ccccc4)cc3)cnc2n1	1 nM	30 nM	990 nM	3260 nM	6020 nM	6020	201	6	2		10%		17%					
Nc1nc(N)c2nc(CNc3ccc(C(=O)NCCc4ccccc4)cc3)cnc2n1	< 0.1 nM	30 nM	980 nM	720 nM	40300 nM	> 403000	1340	41	56		13%	100%						
COc1ccc(Oc2ccc(CNCc3cnc4nc(N)nc(N)c4n3)cc2)cc1	520 nM	260 nM				192	385	1	1		0%		33%					
Nc1nc(N)c2nc(CNc3cccc4ccccc34)cnc2n1	10 nM	10 nM	450 nM	1510 nM	4400 nM	440	440	10	3		0%	0%						
CCCOC(=O)C1CCN(C(=O)c2ccc(N(C)Cc3cnc4nc(N)nc(N)c4n3)cc2)CC1	30 nM	410 nM	3000 nM	150 nM	9000 nM	300	22	3	59		0%	0%						
NC(=O)C1CCN(C(=O)Cc2ccc(N(CCCO)Cc3cnc4nc(N)nc(N)c4n3)cc2)CC1	10 nM	170 nM	18000 nM	1140 nM							0%			30%				
N=C(N)c1ccc(OCCCCCOc2ccc(C(=N)N)cc2)cc1 [PENTAMIDINE]															10000 nM			
NC(=O)C1CCCN1C(=O)Cc1ccc(N(CCCO)Cc2cnc3nc(N)nc(N)c3n2)cc1 (stereo not given)	4 nM	170 nM	590 nM	890 nM									0%	23%				
COc1ccc(Oc2ccc(CN(C)Cc3cnc4nc(N)nc(N)c4n3)cc2)cc1	150 nM	450 nM									1%	15%		100%		1300 nM	12500 nM	9%
COc1ccc(Oc2ccc(CN(Cc3ccccc3)Cc3cnc4nc(N)nc(N)c4n3)cc2)cc1	240 nM	150 nM									0%			100%		4530 nM	12500 nM	
CCN(Cc1cnc2nc(N)nc(N)c2n1)c1ccc(C(=O)c2ccccc2)cc1	< 0.1 nM	50 nM	340 nM	230 nM							0%	0%		78%		660 nM	25000 nM	
